Laboratory results from PubChem BioAssay.
Active and inactive are the calls of the source.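 How the source made its calls, unless noted: active means viability loss from added drug above about 55%, and viability with drug at most 40%, in both replicates (limit read from the data, passing the limit was not always enough); inconclusive means both conditions met in only one replicate; inactive means neither replicate meets both conditions.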

Key:
[1] = reducers of endogenous Her2 protein level, primary screen, SKBR3 breast tumor cells, AlphaScreen, ATP viability (AID 461;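 active means Her2 level under about 52% in both replicate screens, with viability over 70% of control, limit read from the data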;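 on Her2 level: lower value means less Her2 protein in the cells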;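 on viability: percent of carrier control wells set as 100% viability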); conditions: 18-24 h, measured here: SKBR3 viability, ATP luminescence, at 10 µM
[2] = molecular target: Receptor tyrosine-protein kinase erbB-2 (Homo sapiens) (UniProt P04626); test: as above; conditions: 18-24 h, at 10 µM, stronger effect = lower value
Sequence of Receptor tyrosine-protein kinase erbB-2 (Homo sapiens) (P04626 whole entry, looked up): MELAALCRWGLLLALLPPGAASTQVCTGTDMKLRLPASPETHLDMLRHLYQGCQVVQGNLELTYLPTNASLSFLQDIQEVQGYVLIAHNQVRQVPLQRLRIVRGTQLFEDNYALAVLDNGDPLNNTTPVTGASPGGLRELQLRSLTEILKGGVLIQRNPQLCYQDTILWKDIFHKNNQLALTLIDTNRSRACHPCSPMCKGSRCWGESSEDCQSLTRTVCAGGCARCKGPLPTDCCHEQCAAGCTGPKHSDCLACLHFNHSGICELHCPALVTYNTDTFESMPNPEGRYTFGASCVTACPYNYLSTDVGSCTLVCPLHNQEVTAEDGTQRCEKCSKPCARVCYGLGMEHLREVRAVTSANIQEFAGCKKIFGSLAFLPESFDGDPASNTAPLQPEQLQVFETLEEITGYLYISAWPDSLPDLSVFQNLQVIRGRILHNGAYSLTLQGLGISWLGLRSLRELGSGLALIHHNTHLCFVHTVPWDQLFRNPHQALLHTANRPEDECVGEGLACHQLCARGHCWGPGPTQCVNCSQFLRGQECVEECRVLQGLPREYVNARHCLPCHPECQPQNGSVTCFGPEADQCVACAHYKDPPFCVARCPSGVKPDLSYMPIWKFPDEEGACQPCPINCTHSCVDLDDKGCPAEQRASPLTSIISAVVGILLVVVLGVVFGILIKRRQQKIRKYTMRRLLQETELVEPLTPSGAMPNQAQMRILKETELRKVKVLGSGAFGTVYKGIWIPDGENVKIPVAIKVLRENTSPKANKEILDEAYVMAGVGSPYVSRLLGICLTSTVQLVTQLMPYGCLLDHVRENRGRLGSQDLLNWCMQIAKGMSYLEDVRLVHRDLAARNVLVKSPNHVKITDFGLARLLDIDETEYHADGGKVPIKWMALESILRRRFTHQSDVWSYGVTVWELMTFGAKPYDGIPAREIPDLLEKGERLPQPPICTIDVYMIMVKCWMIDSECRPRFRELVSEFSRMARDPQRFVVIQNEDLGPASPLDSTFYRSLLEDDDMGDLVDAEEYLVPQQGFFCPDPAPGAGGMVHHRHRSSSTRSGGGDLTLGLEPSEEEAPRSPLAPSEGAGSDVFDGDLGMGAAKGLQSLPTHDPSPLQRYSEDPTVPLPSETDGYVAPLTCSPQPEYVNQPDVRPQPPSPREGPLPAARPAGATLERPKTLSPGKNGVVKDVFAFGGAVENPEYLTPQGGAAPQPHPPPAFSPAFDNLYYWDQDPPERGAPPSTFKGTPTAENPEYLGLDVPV

[3] = SK-BR-3 cell growth inhibitors, pilot screen, 24 h, human (AID 572;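 active means viability at or below 10% of carrier control in both of two separate runs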;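 further: compound exposure lasted between 18 and 24 h rather than exactly 24 h; 100% = carrier-treated control wells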); conditions: SK-BR-3 viability, CellTiter-Glo luminescence, at 10 µM, stronger effect = lower value
[4] = HUVEC growth inhibition – cell-based, human, primary screen (AID 575;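 active means viability at or below 30% in both replicate assays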;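 further: 100% = median of untreated cell wells with 0.1% DMSO on each plate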); conditions: HUVEC proliferation, CellTiter-Glo luminescence, 72 h; at 10 µM; stronger effect = lower value
Method in brief: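 Assay system: Primary human umbilical vein endothelial cells | Quantity: 1250 cells per well | Medium: Supplemented EBM, 2% fetal bovine serum | Detection: CellTiter-Glo luminescence measuring cellular ATP | Read-out: % viability vs DMSO wells | Plate: Collagen-coated 384-well format | Times: 72 h exposure, 37 °C, 5% CO2, 30 min RT equilibration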

[5] = growth inhibitors of H69AR lung tumor, primary screen, human, duplicate replicates (AID 580;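 active means viability at or under a set limit in both replicates, limit being median viability minus 3 SD, cut at about 48% in these data, passing the limit was not always enough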;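 further: 100% = mean luminescence of untreated wells and 0% = no signal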); conditions: H69AR lung tumor cells viability, ATP luminescence, 72 h; at 10 µM; stronger effect = lower value
[6] = reversal of MRP1-mediated doxorubicin resistance, pilot screen, H69AR cells, doxorubicin co-treatment (AID 601); conditions: CellTiter-Glo, 72 h, at 10 µM; for differential viability (reversal): stronger effect = higher value
[7] = 384-well plate pilot, post-Golgi transport modulator project, inhibition of yeast transport mutant growth (AID 636; in the data active means inhibition above about 31%); conditions: absorbance 615 nm, about 18 h, stronger effect = higher value
[8] = growth suppression of yeast trafficking mutant, preliminary HTS, modulators of trafficking downstream of Golgi apparatus project, 1536-format plate, OD 615 nm (AID 637; in the data active means inhibition above about 30%); conditions: yeast transport mutant growth, absorbance 615 nm, 18 h; stronger effect = higher value
[9] = H69AR cells + 2 uM doxorubicin, measured here: viability with 2 uM doxorubicin, stronger effect = lower value
[10] = H69AR cells, compound alone cytotoxicity

SMILES	viability [1]	Her2 level [2]	viability [3]	viability [4]	viability [5]	differential viability (reversal) ([6]; H69AR cells + 2 uM doxorubicin)	viability [6, 9]	viability [6, 10]	inhibition [7]	inhibition [8]
CCN(C#N)c1nc(NC(C)C)nc(NC(C)C)n1	96.5%	93% (inactive)	96.5% (inactive)	97.6% (inactive)	93.6% (inactive)	4.81% (inactive)	88.8%	93.6%	-4.46% (inactive)	-7.17% (inactive)
COc1ccc(CC(=O)OCc2nnc(C3COc4ccccc4O3)o2)cc1OC (stereo not given)	116%	104% (inactive)	116% (inactive)	91.3% (inactive)	104% (inactive)	19.8% (inactive)	83.7%	104%	-2% (inactive)	-1.64% (inactive)
O=C(c1ccco1)N1CCN(/C(=N/S(=O)(=O)c2cccs2)c2ccccc2Cl)CC1	77%	81% (inactive)	77% (inactive)	88.7% (inactive)	93.1% (inactive)	0.85% (inactive)	92.3%	93.1%	-4.73% (inactive)	-3.77% (inactive)
O=C(Nc1cccc(F)c1)c1cccc(S(=O)(=O)N2CCOCC2)c1	107%	87% (inactive)	107% (inactive)	92.8% (inactive)	91.6% (inactive)	0.615% (inactive)	91%	91.6%	-6.71% (inactive)	-5.71% (inactive)
Cc1cc(=O)n(C)c(=O)n1CCCCCN1CCCC1	96.5%	80% (inactive)	96.5% (inactive)	100% (inactive)	99.8% (inactive)	14.7% (inactive)	85.2%	99.8%	-1.2% (inactive)	0.48% (inactive)
CC12CCC(C(=O)N3CCCCC3)(CC1=O)C2(C)C (stereo not given)	97.5%	102% (inactive)	97.5% (inactive)	96.3% (inactive)	97.8% (inactive)	0.59% (inactive)	97.2%	97.8%	-3.08% (inactive)	-0.83% (inactive)
O=C(Nc1ccccc1N1CCOCC1)c1ccc2ccccc2n1	90%	83.5% (inactive)	90% (inactive)	67.4% (inactive)	79.4% (inactive)	-12.4% (inactive)	91.9%	79.4%	-4.74% (inactive)	-2% (inactive)
COc1cccc(NC(=O)N2CCN(C(=O)C(Cc3ccc(OC)c(OC)c3)NC(C)=O)CC2)c1 (stereo not given)	97%	124% (inactive)	97% (inactive)	91.1% (inactive)	90.7% (inactive)	2.21% (inactive)	88.5%	90.7%	-4.62% (inactive)	-7.5% (inactive)
COC(=O)c1cc(Br)c(=O)n(Cc2cccnc2)c1	108%	81.5% (inactive)	108% (inactive)	95.9% (inactive)	97.3% (inactive)	17% (inactive)	80.3%	97.3%	-3.95% (inactive)	0.18% (inactive)
Cc1cc(C(=O)NCCCN2CCN(C3CCCCC3)CC2)n(-c2ccccc2)n1	94%	111% (inactive)	94% (inactive)	111% (inactive)	103% (inactive)	11.8% (inactive)	90.8%	103%	1.73% (inactive)	-8.33% (inactive)
Nc1c(C2=NCCO2)nnn1Cc1ccccc1	118%	95.5% (inactive)	118% (inactive)	94% (inactive)	87.3% (inactive)	0.315% (inactive)	87%	87.3%	-3.42% (inactive)	3.28% (inactive)
O=c1c2ccccc2sn1-c1ccc(S(=O)(=O)N2CCCCC2)cc1	91.5%	81.5% (inactive)	91.5% (inactive)	83.9% (inactive)	78.1% (inactive)	5.85% (inactive)	72.3%	78.1%	-5.54% (inactive)	9.17% (inactive)
CC1CCN(C(=O)CCNS(=O)(=O)c2ccccc2)CC1	110%	118% (inactive)	110% (inactive)	96.7% (inactive)	92.8% (inactive)	0.83% (inactive)	92%	92.8%	-3.9% (inactive)	-2.06% (inactive)
COc1cccc(CNC(=O)CCn2c(=O)oc3ccccc32)c1	77.5%	94.5% (inactive)	77.5% (inactive)	94.7% (inactive)	86.4% (inactive)	-3.03% (inactive)	89.4%	86.4%	-5.92% (inactive)	-1.82% (inactive)
CCOC(=O)C1=C(C)NC(SC(C)=O)=NC1c1ccc(OC(C)=O)c(OC)c1 (stereo not given)	106%	95.5% (inactive)	106% (inactive)	82.9% (inactive)	85.3% (inactive)	-9.22% (inactive)	94.5%	85.3%	-6.84% (inactive)	-6.36% (inactive)
O=C(O)CCc1ccc(-c2cccs2)o1	94%	86% (inactive)	94% (inactive)	95.9% (inactive)	95.9% (inactive)	4.25% (inactive)	91.6%	95.9%	-0.26% (inactive)	-5.67% (inactive)
